Bioassay records: PubChem, Broad Institute
This is a sample that favours compounds with a hit; in the whole collection about 2.6% have one here.
miR122 inh = blocks miR-122 activity in Huh7 sensor cells; Huh7 miR-122 Renilla luciferase sensor, 48 h; neutral wells = 0, positive control = 100; activation (reporter increase), % at 12.5 µM; 0.3% of 340,000 active; AID 602342;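 active means mean replicate activation score at least 90 and every replicate individually at or above 90; inconclusive means only one of the two criteria met; inactive means neither criterion met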;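 further: higher luciferase means less miR-122 activity so hits act as miR-122 inhibitors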
DENV2 CPE rescue = DENV2-induced cell death inhibition; 1.7% of 350,000 active; AID 651640; CPE inhibition, % at 9.99 µM; DENV2-infected cells, cytopathic effect rescue, plate reader; in the data active means CPE inhibition above about 20%, passing the limit was not always enough; inconclusive means no clear call, values can overlap the other calls; tested in BHK-21 cells;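 further: 0% = median of neutral control wells and 100% = median of positive control wells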
ERAP1 inh = inhibitors of human ERAP1 aminopeptidase; inhibition, % at 10.7 µM; Q9NZ08; 0.15% of 340,000 active; recombinant ERAP1, Leu-AMC fluorescence, 60 min;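 active means mean replicate inhibition of at least 30%, or all replicates individually reaching that 30% level; inactive means mean below 30% and not every replicate reaching it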;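 further: 0% = neutral control wells and 100% = L-leucinethiol positive control wells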
INS-1E GSIS act = primary screen for activators of insulin secretion dependent on glucose, INS-1E cells, GLuc reporter luminescence; INS-1E GLuc reporter insulin secretion, 2-3 h; 0.61% of 370,000 active; activation, % at 16.6 µM;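 active means lowest replicate activation of at least 40%, so every replicate reaches that level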;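 further: 0% = median of neutral control wells and 100% = median of IBMX positive control wells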
E-sel inducer = E-selectin induction on HUVECs | P16581 | HUVEC E-selectin immunofluorescence imaging; normalized: neutral wells 0, TNF-alpha wells 100 | activation, % at 7.58 µM | 0.37% of 260,000 active;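 active means mean E-selectin-positive cell signal at least 10% of the positive control, reached in at least 60% of replicates, without over 20% cell loss; inconclusive means no rule given, readout overlaps actives, possibly toxicity-flagged; inactive means the rest, including those meeting only one limit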
Target sequence (P16581 whole entry, looked up): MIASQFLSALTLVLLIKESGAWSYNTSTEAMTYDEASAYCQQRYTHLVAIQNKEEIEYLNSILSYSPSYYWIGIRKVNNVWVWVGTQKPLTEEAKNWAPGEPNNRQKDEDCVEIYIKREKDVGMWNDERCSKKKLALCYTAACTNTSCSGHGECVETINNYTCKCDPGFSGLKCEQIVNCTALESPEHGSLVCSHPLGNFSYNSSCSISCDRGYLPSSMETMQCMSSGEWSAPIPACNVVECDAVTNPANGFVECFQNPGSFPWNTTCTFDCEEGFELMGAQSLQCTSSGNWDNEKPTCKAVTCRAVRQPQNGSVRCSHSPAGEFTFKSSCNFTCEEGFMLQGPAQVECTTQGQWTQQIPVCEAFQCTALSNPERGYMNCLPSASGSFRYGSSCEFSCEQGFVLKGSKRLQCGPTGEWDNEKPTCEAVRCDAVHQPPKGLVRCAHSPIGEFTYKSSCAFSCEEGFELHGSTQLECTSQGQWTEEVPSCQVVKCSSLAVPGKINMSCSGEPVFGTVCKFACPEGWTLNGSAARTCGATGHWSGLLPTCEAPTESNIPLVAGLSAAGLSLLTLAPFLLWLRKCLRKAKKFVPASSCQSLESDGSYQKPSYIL
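Read-out basis: % PE-positive cells; Test system: HUVEC primary endothelial cells; Technique: immunofluorescence imaging; Dosing: single-point compound dose.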
F508del corr = correctors of CFTR F508del function in bronchial epithelial cells. CFBE cells, YFP halide quenching; stimulated with forskolin plus potentiator P3; % fluorescence drop versus neutral controls. activity (quench increase), % at 7.58 µM. 0.36% of 350,000 active. AID 720511;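 active means mean added fluorescence quench of at least 8% versus neutral control, with both replicates also reaching 8%; inconclusive means only one of the mean or replicate conditions met; inactive means mean below 8% and not both replicates reaching 8%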;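 further: cells transiently co-express mutant CFTR-F508del with the halide-sensitive YFP; corrector assay measuring rescue of mutant channel to the surface after 24 h compound exposure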
* marks the source's active call; other numbers are inactive results; [ ] = another dose, or the depositor's remark.

CCN(CC)S(=O)(=O)c1cc(NS(=O)(=O)c2cccc(Cl)c2)ccc1C was read as miR122 inh 254*, DENV2 CPE rescue -8, ERAP1 inh -1, INS-1E GSIS act -32 and F508del corr -3.
For COc1ccc2nc(C)cc(N/N=C/c3cccc(OC)c3O)c2c1 the results were miR122 inh -15, DENV2 CPE rescue -16, ERAP1 inh -2, INS-1E GSIS act 14 and F508del corr -7.
Screening CC(=O)N(C)C[C@H]1Oc2cc(C#CCN(C)C)ccc2S(=O)(=O)N([C@H](C)CO)C[C@@H]1C returned miR122 inh -3[16.7 µM], DENV2 CPE rescue -9, ERAP1 inh -3, INS-1E GSIS act 10, E-sel inducer 0 and F508del corr 1.
Screening C[C@@H]1CN([C@@H](C)CO)C(=O)c2cc(NS(=O)(=O)c3cccs3)ccc2O[C@@H](C)CCCCO[C@@H]1CN(C)Cc1ccc2c(c1)OCO2 returned miR122 inh -6[16.7 µM], DENV2 CPE rescue -19, INS-1E GSIS act 0, E-sel inducer 0 and F508del corr 3.
For O=C(O)c1ccccc1C(=O)N1CCN(c2cccc(Cl)c2)CC1 the results were miR122 inh -2.
Screening N#C[C@H]1[C@@H](c2ccc(C#CCC3CCCC3)cc2)[C@H](CO)N1C(=O)c1ccccn1 returned DENV2 CPE rescue -21, ERAP1 inh -4, INS-1E GSIS act -15, E-sel inducer 0 and F508del corr 6.
Cc1ccc(NC(=O)NNC(=O)Cn2nc(-c3ccccc3)c(-c3ccccc3)c(C#N)c2=O)cc1 was read as miR122 inh 104*.
COc1ccc(NC(=O)Nc2ccc3c(c2)C(=O)N([C@@H](C)CO)C[C@@H](C)[C@H](CN(C)Cc2ccc(C(F)(F)F)cc2)OCCCC[C@@H](C)O3)cc1 was read as miR122 inh -4[16.7 µM], DENV2 CPE rescue -13, ERAP1 inh -4, INS-1E GSIS act -13, E-sel inducer 0 and F508del corr -3.
Screening CCN(C[C@@H]1N[C@@H](CO)[C@H]1c1ccc(-c2ccccc2)cc1)C(=O)COC returned miR122 inh 6[16.7 µM], DENV2 CPE rescue 24*, ERAP1 inh -6, INS-1E GSIS act 0, E-sel inducer 0 and F508del corr 2.
For COc1cccc(-c2ncc3ccccc3c2COC(=O)c2ccc(C(C)(C)C)cc2)c1 the results were miR122 inh -8, DENV2 CPE rescue -3, ERAP1 inh 1, INS-1E GSIS act -14, E-sel inducer 0 and F508del corr -1.
O=C(Cc1ccccn1)c1ccccc1 was read as DENV2 CPE rescue 50*, ERAP1 inh 0, E-sel inducer 0 and F508del corr -4.
`COc1cccc(CNC(=O)[C@@H]2CCCN2C(=O)[C@@H]2CCCN2C(=O)c2cccc(Cl)c2)c1` gave DENV2 CPE rescue 3, INS-1E GSIS act 10, E-sel inducer 0 and F508del corr 2.
For CC(Oc1cc2oc(=O)c3c(c2cc1Cl)CCCC3)C(=O)NCC1CCC(C(=O)O)CC1 (stereo unspecified) the results were miR122 inh 2, DENV2 CPE rescue -6, ERAP1 inh -29, INS-1E GSIS act 29, E-sel inducer 87* and F508del corr 5.
`N#Cc1c(-c2ccncc2)cc(-c2ccc(F)cc2)nc1N` gave miR122 inh 3, DENV2 CPE rescue -4, ERAP1 inh -3, INS-1E GSIS act 49*, E-sel inducer 0 and F508del corr 0.
CCC(C)c1ccc(NC(=O)NCCN2CCCCC2)cc1 (stereo unspecified) was read as miR122 inh 2, DENV2 CPE rescue 30*, ERAP1 inh 1, INS-1E GSIS act 20 and F508del corr -3.
`Cc1cccc(O)c1C` gave miR122 inh 2, DENV2 CPE rescue 16, ERAP1 inh -2, INS-1E GSIS act 14 and F508del corr -3.
`N#C[C@@H]1[C@H](c2ccc(-c3ccccc3F)cc2)[C@@H](CO)N1C(=O)C1CC1` gave DENV2 CPE rescue 37*, ERAP1 inh 1, INS-1E GSIS act -2, E-sel inducer 0 and F508del corr 6.
Screening Cn1cnc(S(=O)(=O)N2CC[C@@H]3[C@H]2c2cc(C#CC4CCCC4)ccc2N[C@@H]3CO)c1 returned DENV2 CPE rescue -7, ERAP1 inh 2, INS-1E GSIS act 5, E-sel inducer 2 and F508del corr -1.
Cc1cc(C(=O)CCC(=O)NC(C)c2ccc(S(N)(=O)=O)cc2)c(C)s1 (stereo unspecified) was read as miR122 inh 2, DENV2 CPE rescue 1, ERAP1 inh 3, INS-1E GSIS act 16, E-sel inducer -2 and F508del corr 8.8*.
`CCOC(=O)c1cc(S(=O)(=O)NCCc2ccccc2)cn1C` gave miR122 inh 114*, DENV2 CPE rescue -1, ERAP1 inh 5 and F508del corr 2.
For C[C@@H]1CN([C@@H](C)CO)C(=O)c2cc(-c3ccccc3)cnc2O[C@H]1CN(C)C(=O)C1CCCCC1 the results were miR122 inh -4[16.7 µM], DENV2 CPE rescue 51*, ERAP1 inh 4, INS-1E GSIS act -26, E-sel inducer 0 and F508del corr -1.
COc1cc(/C=C/C(=O)OCC(=O)NCCc2ccc(F)cc2)ccc1OC(F)F was read as miR122 inh 3, DENV2 CPE rescue 9, ERAP1 inh 2, E-sel inducer 0 and F508del corr 5.
COc1ccccc1CNC(=O)C[C@@H]1C[C@H]2c3cc(NC(=O)NC4CCCC4)ccc3O[C@H]2[C@H](CO)O1 was read as miR122 inh 2[16.7 µM], DENV2 CPE rescue -3, ERAP1 inh 5, INS-1E GSIS act 2, E-sel inducer 0 and F508del corr 1.
`O=C(NC1CCCc2c1cnn2-c1ccccc1F)c1ccncc1` (stereo unspecified) gave miR122 inh -24, DENV2 CPE rescue 25*, ERAP1 inh -10, INS-1E GSIS act -13, E-sel inducer 0 and F508del corr -2.
`CCCCc1c(-c2ccccc2OC)ncn1Cc1ccc(C)cc1` gave DENV2 CPE rescue -2, ERAP1 inh 5, INS-1E GSIS act 66*, E-sel inducer 0 and F508del corr 2.
